Source: ChEMBL document CHEMBL4414551, “Design, Synthesis, and Biological Evaluation of Substituted 4,6-Dihydrospiro[[1,2,3]triazolo[4,5-b]pyridine-7,3'-indoline]-2',5(3H)-dione Analogues as Potent NS4B Inhibitors for the Treatment of Dengue Virus Infection” (J Med Chem, 2019)
pEC50: −log10 of the molar value. Calls of active or inactive are those of the source. No cut-off for these calls is given here.

What was measured:
dengue virus type 2 [1] = test: Antiviral activity against Dengue virus 2 isolate P0 infected in human HuH7 cells incubated for 3 days by viral reduction assay; format: functional, organism-based; conditions: isolate P0, Huh-7, 72 h
[2] = Cytotoxicity in human HuH7 replicon cells infected with Dengue virus 2 NGC assessed as reduction in cell viability incubated for 48 hrs by Cell-titer-Glo reagent based assay; parameters: species or system Huh-7
Outline: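 Huh7 cells or Huh7 replicon cells plated, then held at 37 °C with 5% CO₂ overnight. Exposed to 2-fold serial compound dilutions for 48 h, in duplicate. Viability read with CellTiter-Glo and normalized to 0.45% DMSO wells set at 100%. CC50 from four-parameter logistic fit.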

dengue virus type 4 = test: Antiviral activity against Dengue virus 4 D4MY01-22713 infected in human HuH7 replicon cells expressing Renilla luciferase and neomycin-resistance genes assessed as reduction in viral replication incubated for 48 hrs by luciferase reporter replicon-based assay; format: functional, organism-based; conditions: D4MY01-22713, Huh-7, 48 h
Outline: (§1)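 Huh7 cells stably carrying a Renilla luciferase/neomycin-resistance replicon (DENV-1 WestPac, DENV-2 NGC, DENV-3 D3MY05-34640 or DENV-4 D4MY01-22713). Cells seeded at 10k per well and incubated overnight at 37 °C, 5% CO2. Then exposed to 2-fold serial compound dilutions for 48 h, in duplicate. Luciferase read with a live-cell substrate. EC50 from four-parameter logistic fit.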

dengue virus type 3 = test: Antiviral activity against Dengue virus 3 D3MY05-34640 infected in human HuH7 replicon cells expressing Renilla luciferase and neomycin-resistance genes assessed as reduction in viral replication incubated for 48 hrs by luciferase reporter replicon-based assay; format: functional, organism-based; conditions: D3MY05-34640, Huh-7, 48 h; outline: as §1
dengue virus type 2 [3] = test: Antiviral activity against Dengue virus 2 NGC infected in human HuH7 replicon cells expressing Renilla luciferase and neomycin-resistance genes assessed as reduction in viral replication incubated for 48 hrs by luciferase reporter replicon-based assay; format: functional, organism-based; conditions: Huh-7, 48 h; outline: as §1
dengue virus type 1 = test: Antiviral activity against Dengue virus 1 WestPac infected in human HuH7 replicon cells expressing Renilla luciferase and neomycin-resistance genes assessed as reduction in viral replication incubated for 48 hrs by luciferase reporter replicon-based assay; format: functional, organism-based; conditions: Huh-7, 48 h; outline: as §1
dengue virus type 2 [4] = test: Antiviral activity against Dengue virus 2 D2Y98P infected in A129 mouse model of dengue viremia assessed as reduction in viral loads in sera at 100 mg/kg, po BID for 3 days measured day 3 postinfection by viral plaque assay relative to control; format: functional
Outline: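 A129 mice (IFN-α/β receptor knockout), 3 weeks old, n = 6 per group; DENV-2 D2Y98P stock grown in BHK-21 cells, 100 µL at 10⁷ PFU/ml given subcutaneously. Oral dosing started immediately, twice daily for 3 days, as a suspension in 2.5% DMSO, 50% PEG-400 and 47.5% DPBS, or vehicle alone. Retro-orbital bleed on day 3 p.i.; plasma viremia measured by plaque assay; unpaired parametric test.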

dengue virus type 2 [5] = test: (§2) Antiviral activity against NS3 T606A mutant and NS4B V63L mutant containing Dengue virus 2 isolate P12-VI infected in human HuH7 cells using viral isolates selected by serial passaging in presence of (R)-5'-Chloro-3-((S)-1-(4-chlorophenyl)ethyl)-1'-(2-(dimethylamino)ethyl)-4,6-dihydrospiro[[1,2,3]triazolo[4,5-b]-pyridine-7,3'-indoline]-2',5(3H)-dione incubated for 3 days by viral reduction assay; format: functional, organism-based; conditions: Huh-7
dengue virus type 2 [6] = test: as §2, with “Resistance index, ratio of EC50 for antiviral” for “Antiviral”, “assay to EC50 for antiviral activity against Dengue virus 2 isolate P0 infected in human HuH7 cells incubated for 3 days by viral reduction assay” for “assay”; format: functional
dengue virus type 2 [7] = test: Antiviral activity against Dengue virus 2 NGC infected in human HuH7 cells incubated for 48 hrs by viral titer reduction assay; format: functional, organism-based; conditions: Huh-7, 48 h
Outline: (§3)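 Huh7 cells seeded the day before, then infected with DENV-2 NGC or D2Y98P at MOI 0.3 in the presence of 2-fold serial compound dilutions, in triplicate. After 48 h at 37 °C, infectious virus in the culture fluid was titrated by plaque assay. EC50 from four-parameter logistic fit.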

dengue virus type 2 [8] = test: Antiviral activity against Dengue virus 2 D2Y98P infected in A129 mouse model of dengue viremia assessed as reduction in viral morbidity by measuring body weight at 100 mg/kg, po BID for 3 days measured day 3 postinfection by viral plaque assay relative to control; format: functional, organism-based
[9] = Tmax in Sprague-Dawley rat at 20 mg/kg, po measured up to 24 hrs by LC-MS/MS analysis; format: ADME, organism-based; conditions: in vivo
Outline: (§4)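 Male SD rats, n = 3, fasted 12 h, given 20 mg/kg orally. Comparison arm given 10 mg/kg as an iv bolus, n = 3. Both formulated in DMSO:20% HP-β-CD in saline (1:9). Plasma sampled from 15 min (5 min iv) to 24 h. Analysed by LC-MS/MS against an 8-point standard curve with 6 QCs. Parameters derived by non-compartmental analysis.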

[10] = Clearance in Sprague-Dawley rat at 20 mg/kg, po measured up to 24 hrs by LC-MS/MS analysis; format: ADME, organism-based; conditions: in vivo
Outline: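 Male SD rats, N = 3, fasted 12 h; oral 20 mg/kg (alongside a 10 mg/kg i.v. bolus arm) formulated as DMSO solution : 20% HP-β-CD in saline = 1:9. Plasma sampled at 15 min, 30 min, 1, 2, 4, 8 and 24 h. Levels measured by LC-MS/MS against an 8-point standard curve with 6 QCs; parameters from non-compartmental analysis.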

[11] = Oral bioavailability n Sprague-Dawley rat at 20 mg/kg measured up to 24 hrs by LC-MS/MS analysis; format: ADME, organism-based; conditions: in vivo; outline: as §4
dengue virus type 2 [12] = test: Antiviral activity against Dengue virus 2 D2Y98P infected in human HuH7 cells incubated for 48 hrs by viral titer reduction assay; format: functional, organism-based; conditions: Huh-7, 48 h; outline: as §3
dengue virus type 2 [13] = test: (§5) Resistance index, ratio of EC50 for antiviral activity against NS3 T606A mutant containing Dengue virus 2 isolate P12-II infected in human HuH7 cells using viral isolates selected by serial passaging in presence of DMSO incubated for 3 days by viral reduction assay to EC50 for antiviral activity against Dengue virus 2 isolate P0 infected in human HuH7 cells incubated for 3 days by viral reduction assay; format: functional
dengue virus type 2 [14] = test: as §5, with “P12-I” for “P12-II”; format: functional
dengue virus type 2 [15] = test: Antiviral activity against NS3 T606A mutant and NS4B V63L mutant containing Dengue virus 2 isolate P12-VI infected in human HuH7 cells using viral isolates selected by serial passaging in presence of test compound incubated for 3 days by viral reduction assay; format: functional, organism-based; conditions: Huh-7, 72 h
dengue virus type 2 [16] = test: (§6) Antiviral activity against NS4B V63M and P104S mutant containing Dengue virus 2 isolate P12-V infected in human HuH7 cells using viral isolates selected by serial passaging in presence of test compound incubated for 3 days by viral reduction assay; format: functional, organism-based; conditions: Huh-7, 72 h
dengue virus type 2 [17] = test: (§7) Antiviral activity against NS4B V63M mutant containing Dengue virus 2 isolate P12-IV infected in human HuH7 cells using viral isolates selected by serial passaging in presence of test compound incubated for 3 days by viral reduction assay; format: functional, organism-based; conditions: Huh-7, 72 h
dengue virus type 2 [18] = test: Antiviral activity against NS3 T606A mutant and NS4B V63M mutant containing Dengue virus 2 isolate P12-III infected in human HuH7 cells using viral isolates selected by serial passaging in presence of test compound incubated for 3 days by viral reduction assay; format: functional, organism-based; conditions: Huh-7, 72 h
dengue virus type 2 [19] = test: Antiviral activity against NS3 T606A mutant containing Dengue virus 2 isolate P12-II infected in human HuH7 cells using viral isolates selected by serial passaging in presence of DMSO incubated for 3 days by viral reduction assay; format: functional, organism-based; conditions: Huh-7, 72 h
dengue virus type 2 [20] = test: Antiviral activity against NS3 T606A mutant containing Dengue virus 2 isolate P12-I infected in human HuH7 cells using viral isolates selected by serial passaging in presence of DMSO incubated for 3 days by viral reduction assay; format: functional, organism-based; conditions: Huh-7, 72 h
dengue virus type 2 [21] = test: as §5, with “mutant and NS4B V63M mutant” for “mutant”, “P12-III” for “P12-II”, “test compound” for “DMSO”; format: functional
dengue virus type 2 [22] = test: as §7, with “Resistance index, ratio of EC50 for antiviral” for “Antiviral”, “assay to EC50 for antiviral activity against Dengue virus 2 isolate P0 infected in human HuH7 cells incubated for 3 days by viral reduction assay” for “assay”; format: functional
dengue virus type 2 [23] = test: as §6, with “Resistance index, ratio of EC50 for antiviral” for “Antiviral”, “assay to EC50 for antiviral activity against Dengue virus 2 isolate P0 infected in human HuH7 cells incubated for 3 days by viral reduction assay” for “assay”; format: functional
dengue virus type 2 [24] = test: as §5, with “mutant and NS4B V63L mutant” for “mutant”, “P12-VI” for “P12-II”, “test compound” for “DMSO”; format: functional

Question: Which results are given for `CC(C)CCN1C(=O)[C@]2(CC(=O)Nc3c2nnn3[C@@H](C)c2ccc(Cl)cc2)c2cc(Cl)ccc21`?
Answer: pEC50 (dengue virus type 2 [1]): 6.91; CC50 at 48 h [2]: > 10000 nM; pEC50 (dengue virus type 4): < 5.30; pEC50 (dengue virus type 3): 7.46; pEC50 (dengue virus type 2 [3]): 6.80; pEC50 (dengue virus type 1): 6.11; log reduction (dengue virus type 2 [4]): 2.4; pEC50 (dengue virus type 2 [5]): 5.71; Ratio EC50 (dengue virus type 2 [6]): 16; pEC50 (dengue virus type 2 [7]): 6.97 to 7.00; Activity (dengue virus type 2 [8]): Active; Tmax [9]: 1 h; CL/F [10]: 59.5 mL/min/kg; bioavailability [11]: 30%; pEC50 (dengue virus type 2 [12]): 6.89

Question: With `C[C@@H](c1ccc(Cl)cc1)n1nnc2c1NC(=O)C[C@]21C(=O)N(CCN(C)C)c2ccc(Cl)cc21` as the compound, how does the “Ratio EC50” value (dengue virus type 2 [13]) read?
Answer: 0.93

Question: And the “Ratio EC50” value (dengue virus type 2 [14])?
Answer: 0.8

Question: What about the pEC50 (dengue virus type 2 [1]) of the same compound?
Answer: 7.22

Question: And the pEC50 (dengue virus type 2 [15])?
Answer: < 5.22

Question: And the pEC50 (dengue virus type 2 [16])?
Answer: < 5.22

Question: And the pEC50 (dengue virus type 2 [17])?
Answer: < 5.22

Question: What about the pEC50 (dengue virus type 2 [18]) of the same compound?
Answer: < 5.22

Question: What about the pEC50 (dengue virus type 2 [19]) of the same compound?
Answer: 7.25

Question: And the pEC50 (dengue virus type 2 [20])?
Answer: 7.32

Question: And the CC50 at 48 h [2]?
Answer: > 10000 nM

Question: What about the pEC50 (dengue virus type 4) of the same compound?
Answer: < 5.30

Question: And the pEC50 (dengue virus type 3)?
Answer: 8.70

Question: What about the pEC50 (dengue virus type 2 [3]) of the same compound?
Answer: 7.60

Question: And the pEC50 (dengue virus type 1)?
Answer: < 5.30

Question: And the “Ratio EC50” value (dengue virus type 2 [21])?
Answer: >100

Question: What about the “Ratio EC50” value (dengue virus type 2 [22]) of the same compound?
Answer: >100

Question: What about the “Ratio EC50” value (dengue virus type 2 [23]) of the same compound?
Answer: >100

Question: What about the “Ratio EC50” value (dengue virus type 2 [24]) of the same compound?
Answer: >100
